The source of these data is ChEMBL document CHEMBL1671864, “First assessment in humans of the safety, tolerability, pharmacokinetics, and ex vivo pharmacodynamic antimalarial activity of the new artemisinin derivative artemisone” (Antimicrob Agents Chemother, 2008).

Series [1] deals with Plasma. Put plainly: Tmax in healthy human plasma assessed as metabolite BAY 78-1788 Tmax at 40 mg, po administered as two 20 mg immediate release tablets daily for 3 days during 10 hrs overnight fasting state measured after 3 day. It counts as ADME, organism-based. The conditions noted are these: in vivo, 72 h. The method in brief:
(§1)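 Healthy Caucasian men (8 active, 4 placebo per dose) dosed with tablets daily for 3 days after 10-h fast. Lithium-heparin plasma sampled predose and 0.25–14 h after day-1 and day-3 doses, stored frozen. Parent and M1–M3 quantified by LC/MS-MS in positive-ion MRM. Tmax taken directly from observed individual data.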

In series [2] the test system is Plasma. Put plainly: Half-life in healthy human plasma assessed as metabolite BAY 78-1788 half-life at 80 mg, po administered as single ascending doses during 10 hrs overnight fasting state. The note with it: in vivo. It counts as ADME, organism-based. The method in brief:
(§2)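 Healthy Caucasian male volunteers, single oral dose with 240 ml water after a 10-h overnight fast. Heparinised venous blood was drawn predose and at 0.25–14 h. Plasma was stored frozen. Parent drug and metabolites M1–M3 were measured by LC/MS-MS (MRM, deuterated internal standard). Noncompartmental analysis gave Cmax observed, t1/2 = 0.693/kel (terminal regression) and MRT = AUMC/AUC. Values are geometric means.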

Series [3] concerns Plasma. Put plainly: Cmax in healthy human plasma assessed as metabolite BAY 78-1788 Cmax at 40 mg, po administered as two 20 mg immediate release tablets daily for 3 days during 10 hrs overnight fasting state measured after 3 day. It counts as ADME, organism-based. The note with it: in vivo, 72 h. The arrangement: dose 40 mg, route oral. In outline:
(§3)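 Healthy Caucasian males took tablets once daily for 3 days with 240 ml water after a 10-h fast. Heparinised blood was drawn predose and at 0.25–14 h after the first and last doses. Plasma parent drug and metabolites M1–M3 were measured by LC/MS-MS (MRM, deuterated internal standard). Noncompartmental analysis gave Cmax observed, t1/2 = 0.693/kel and MRT = AUMC/AUC. Values are geometric means.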

In series [4] the test system is Plasma. Put plainly: AUC (0 to infinity) in healthy human plasma assessed as metabolite BAY 78-1788 AUC (0 to infinity) at 80 mg, po administered as single ascending doses during 10 hrs overnight fasting state. It counts as ADME, organism-based. The arrangement: dose 80 mg, time infinity, route oral. The conditions noted are these: in vivo. The method in brief:
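Healthy Caucasian male volunteers, single oral dose of 80 mg as four 20-mg immediate-release tablets, taken with 240 ml water after a 10-h overnight fast. Lithium-heparin venous blood was drawn predose and at 0.25–14 h, and plasma was stored frozen. Metabolites M1/M2/M3 were measured by LC/MS-MS (positive-ion MRM, deuterated internal standard). Noncompartmental analysis, AUC by log-linear trapezoidal rule extrapolated to infinity (Clast/kel), geometric means.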

The test system of series [5] is Plasma. Put plainly: Half life in healthy human plasma assessed as metabolite BAY 78-1788 Half life at 40 mg, po administered as two 20 mg immediate release tablets daily for 3 days during 10 hrs overnight fasting state measured after 3 day. It is filed as ADME, organism-based. The conditions noted are these: in vivo, 72 h. The method in brief:
as §3

The test system of series [6] is Plasma. Put plainly: Cmax in healthy human plasma assessed as metabolite BAY 78-1788 Cmax at 80 mg, po administered as single ascending doses during 10 hrs overnight fasting state. The note with it: in vivo. It counts as ADME, organism-based. The arrangement: dose 80 mg, route oral. In outline:
as §2

Series [7] deals with Plasma. Put plainly: AUC in healthy human plasma assessed as metabolite BAY 78-1788 AUC at 80 mg, po administered as four 20 mg immediate release tablets daily for 3 days during 10 hrs overnight fasting state measured after 3 day. The arrangement: dose 80 mg, time < 10 hr, route oral. The conditions noted are these: in vivo. It is filed as ADME, organism-based. The method in brief: (§4)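 Healthy Caucasian male volunteers took 40 mg (two 20-mg IR tablets) or 80 mg (four tablets) orally once daily for 3 days, with 240 ml water after a 10-h fast. Plasma was sampled predose to 14 h after the first and last doses. M1/M2/M3 were quantified by LC/MS-MS MRM against a D4-labelled internal standard. Cmax was read from observed data and AUC by log-linear trapezoidal rule, noncompartmental, geometric means.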

Series [8] has as its system Plasma. Description: Ratio of AUC (0 to infinity) for metabolite BAY 78-1788 to AUC (0 to infinity) for compound in healthy human plasma at 80 mg, po administered as single dose for 3 days measured after 1 day. It is filed as ADME, organism-based. The note with it: in vivo, 24 h. In outline:
(§5)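 Healthy Caucasian men (8 active, 4 placebo per dose) dosed with tablets daily for 3 days after 10-h fast. Plasma sampled 0.25–14 h after first and last doses. Parent and metabolites M1–M3 measured by LC/MS-MS (200 µl plasma). Metabolic ratio is metabolite AUC0-∞ divided by parent AUC0-∞ (log-linear trapezoidal, extrapolated by last concentration/kel). First vs third dose compared by paired t test.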

Series [9] relates to Plasma. Description: AUC in healthy human plasma assessed as metabolite BAY 78-1788 AUC at 80 mg, po administered as four 20 mg immediate release tablets daily for 3 days during 10 hrs overnight fasting state measured after 1 day. It is filed as ADME, organism-based. The arrangement: dose 80 mg, time < 10 hr, route oral. The note with it: in vivo. The method in brief: as §4

For the next series, the system named is Plasmodium falciparum. Put plainly: Antimalarial activity against Plasmodium falciparum K1 in human plasma assessed as inhibition of hypoxanthine uptake by intraerythrocytic malaria parasites by hypoxanthine incorporation assay. It is filed as functional, organism-based. The method in brief:
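K1 or TM90-C2A parasites were sorbitol-synchronized and cultured in RPMI 1640. Drug was diluted in drug-free human serum (0.04–40 ng/ml) or subject plasma was diluted twofold (8–8,192). Parasites were added at 2% hematocrit, 1% parasitemia (>95% rings), and [3H]hypoxanthine uptake was measured over 48 h. IC50 or ID50 came from concentration or dilution-response curves. Equivalent concentration = ID50 × IC50.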

Series [10] relates to Plasma. Description: Cmax in healthy human plasma assessed as metabolite BAY 78-1788 Cmax at 40 mg, po administered as two 20 mg immediate release tablets daily for 3 days during 10 hrs overnight fasting state measured after 1 day. It is filed as ADME, organism-based. The arrangement: dose 40 mg, route oral. The conditions noted are these: in vivo, 24 h. In outline:
as §4

Series [11] deals with Plasma. Description: Half life in healthy human plasma assessed as metabolite BAY 78-1788 Half life at 80 mg, po administered as four 20 mg immediate release tablets daily for 3 days during 10 hrs overnight fasting state measured after 1 day. The conditions noted are these: in vivo, 24 h. It is filed as ADME, organism-based. The method in brief: as §3
Series [12] deals with Plasma. Put plainly: Ratio of AUC (0 to infinity) for metabolite BAY 78-1788 to AUC (0 to infinity) for compound in healthy human plasma at 80 mg, po administered as single dose for 3 days measured after 3 days. It counts as ADME, organism-based. The conditions noted are these: in vivo, 72 h. The method in brief:
as §5

Series [13] has as its system Plasma. Description: Ratio of AUC (0 to infinity) for metabolite BAY 78-1788 to AUC (0 to infinity) for compound in healthy human plasma at 40 mg, po administered as single dose for 3 days measured after 3 days. It counts as ADME, organism-based. The note with it: in vivo, 72 h. The method in brief: as §5
Series [14] concerns Plasma. Put plainly: AUC in healthy human plasma assessed as metabolite BAY 78-1788 AUC at 40 mg, po administered as two 20 mg immediate release tablets daily for 3 days during 10 hrs overnight fasting state measured after 1 day. It is filed as ADME, organism-based. The arrangement: dose 40 mg, time < 10 hr, route oral. The note with it: in vivo. The method in brief: as §4

The subject of series [15] is Plasma. Put plainly: Cmax in healthy human plasma assessed as metabolite BAY 78-1788 Cmax at 80 mg, po administered as four 20 mg immediate release tablets daily for 3 days during 10 hrs overnight fasting state measured after 3 day. It is filed as ADME, organism-based. The arrangement: dose 80 mg, route oral. The note with it: in vivo, 72 h. In outline:
as §3

In series [16] the test system is Plasma. Put plainly: Half life in healthy human plasma assessed as metabolite BAY 78-1788 Half life at 80 mg, po administered as four 20 mg immediate release tablets daily for 3 days during 10 hrs overnight fasting state measured after 3 day. It counts as ADME, organism-based. The note with it: in vivo, 72 h. In outline:
as §3

Series [17] deals with Plasma. Description: Tmax in healthy human plasma assessed as metabolite BAY 78-1788 Tmax at 80 mg, po administered as four 20 mg immediate release tablets daily for 3 days during 10 hrs overnight fasting state measured after 3 day. It is filed as ADME, organism-based. The note with it: in vivo, 72 h. The method in brief:
as §1

In series [18] the test system is Plasma. Description: Tmax in healthy human plasma assessed as metabolite BAY 78-1788 Tmax at 40 mg, po administered as two 20 mg immediate release tablets daily for 3 days during 10 hrs overnight fasting state measured after 1 day. It is filed as ADME, organism-based. The note with it: in vivo, 24 h. The method in brief: as §1
Series [19] concerns Plasma. Put plainly: Cmax in healthy human plasma assessed as metabolite BAY 78-1788 Cmax at 80 mg, po administered as four 20 mg immediate release tablets daily for 3 days during 10 hrs overnight fasting state measured after 1 day. It is filed as ADME, organism-based. The conditions noted are these: in vivo, 24 h. The arrangement: dose 80 mg, route oral. The method in brief:
as §3

Series [20] concerns Plasma. Put plainly: Ratio of AUC (0 to infinity) for metabolite BAY 78-1788 to AUC (0 to infinity) for compound in healthy human plasma at 40 mg, po administered as single dose for 3 days measured after 1 day. It is filed as ADME, organism-based. The note with it: in vivo, 24 h. In outline:
as §5

The test system of series [21] is Plasma. Description: Tmax in healthy human plasma assessed as metabolite BAY 78-1788 Tmax at 80 mg, po administered as four 20 mg immediate release tablets daily for 3 days during 10 hrs overnight fasting state measured after 1 day. It counts as ADME, organism-based. The note with it: in vivo, 24 h. In outline:
as §1

The subject of series [22] is Plasma. Description: AUC in healthy human plasma assessed as metabolite BAY 78-1788 AUC at 40 mg, po administered as two 20 mg immediate release tablets daily for 3 days during 10 hrs overnight fasting state measured after 3 day. It counts as ADME, organism-based. The arrangement: dose 40 mg, time < 10 hr, route oral. The note with it: in vivo. In outline:
as §4

For series [23], the system named is Plasma. Description: Half life in healthy human plasma assessed as metabolite BAY 78-1788 Half life at 40 mg, po administered as two 20 mg immediate release tablets daily for 3 days during 10 hrs overnight fasting state measured after 1 day. The conditions noted are these: in vivo. It is filed as ADME, organism-based. In outline:
as §3

Each structure is given as a SMILES string. Values after ≈ are worked out from the molar mass of the structure shown.

For `C[C@H]1[C@H](N2CCS(=O)(=O)CC2)O[C@@H]2O[C@]3(C)C[C@H](O)[C@H]4[C@H](C)CC[C@@H]1[C@@]24OO3`, the Tmax – broadly, the time at which the peak concentration occurs – is 2 h in the series on Plasma [1], 2.5 h with Plasma [17], 1.75 h in the series on Plasma [18] and 2 h with Plasma [21]. Besides, the t1/2 with Plasma [2] was determined as 1.36 h; with Plasma [5], 1.28 h; in the series with Plasma [11], 1.59 h; in the series with Plasma [16], 1.44 h; with Plasma [23], 1.31 h. For the same molecule, the Cmax (in general, the highest concentration seen after dosing) with Plasma [3] stood at 36.4 ng/mL; with Plasma [6], 108.9 ng/mL; with Plasma [10], 40.6 ng/mL; with Plasma [15], 66.5 ng/mL; in the series on Plasma [19], 87.2 ng/mL. Besides, the AUC (commonly the area under the concentration-time curve, a measure of exposure) in the series on Plasma [4] was determined as 379.9 ng·h/mL; in the series with Plasma [7] it was 263 ng·h/mL; in the series on Plasma [9], 302.4 ng·h/mL; in the series with Plasma [14], 117.3 ng·h/mL; with Plasma [22], 115.1 ng·h/mL. The Ratio turned out to be 0.91 in the series with Plasma [8], 0.82 in the series with Plasma [12], 0.65 in the series on Plasma [13] and 0.71 in the series on Plasma [20]. The IC50 (in general, the concentration that gives 50% inhibition) in the series with Plasmodium falciparum is 0.0257 µg/mL (≈ 0.0616 µM).
